Values after ≈ are worked out from the molar mass of the structure shown.
Assays:
Onchocerca ochengi = assay: WHO-TDR: Onchocerciasis; format: functional; design: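 at 12.5 µM on microfilariae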
Method in brief: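 Percent inhibition and IC50 describe activity against microfilariae of Onchocerca ochengi or Onchocerca lienalis, used as animal-pathogen substitutes for the human parasite. The compounds tested made up a 10,000-member diverse library from Life Chemicals.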

Brugia malayi = assay: WHO-TDR: Lymphatic Filariasis; format: functional; design: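 tested at 10 µM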
Method in brief: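 The screening set was a 10,000-compound diverse library from Life Chemicals, filtered for drug-likeness and for reactive groups. It was run against Brugia malayi microfilariae as whole organisms, using previously published standard procedures. Reference drugs acted as positive controls, and activity is reported both as percent inhibition and as IC50.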

Plasmodium falciparum K1 = assay: WHO-TDR: Malaria; format: functional, organism-based, Homo sapiens; conditions: Erythrocyte
Method in brief: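 This whole-organism screen covered 10,000 drug-likeness-filtered and reactive-group-filtered compounds from Life Chemicals. The target was the Plasmodium falciparum K1 strain in human red blood cells, and the readout was antiplasmodial IC50.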

[1] = test system: Trypanosoma brucei brucei; assay: WHO-TDR: Human African Trypanosomiasis (HAT); format: functional, organism-based; conditions: Squib-427
Method in brief: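 Screening used a 10,000-compound diverse library supplied by Life Chemicals and filtered for drug-likeness and reactive groups. Whole bloodstream-form parasites of Trypanosoma brucei Squib 427 strain were assayed according to previously published standard procedures, with reference drugs as positive controls. The reported measure is IC50, reflecting antiparasitic potency.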

[2] = WHO-TDR: Cytotoxicity; format: toxicity, cell-based; conditions: human, MRC5 cells
Schistosoma mansoni = assay: WHO-TDR: Schistosomiasis; format: functional; design: concentration or dose not given beside the values
Method in brief: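 Percent inhibition and IC50 describe activity against whole Schistosoma mansoni worms of the Puerto Rican strain, tested as larvae and/or adults. The compounds screened were a diverse set of 10,000 from Life Chemicals, filtered for drug-likeness and reactive groups. Testing followed previously published standard procedures, with a reference drug as positive control.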

Trypanosoma cruzi = assay: WHO-TDR: Chagas disease; format: functional, organism-based, Homo sapiens; conditions: MRC5
Method in brief: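 A diverse library of 10,000 compounds from Life Chemicals, filtered for drug-likeness and reactive groups, was screened against intracellular amastigotes of Trypanosoma cruzi Tulahuen CL2 beta-galactosidase strain. The parasites were grown in MRC-5SV2 human lung fibroblast host cells, and a reference drug served as positive control under previously published standard procedures. Antiparasitic potency is given as IC50.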

Leishmania infantum = assay: WHO-TDR: Leishmaniasis; format: functional, organism-based, Mus musculus; conditions: Macrophage
Method in brief: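 The screened collection came from Life Chemicals: 10,000 diverse compounds selected after filtering for drug-likeness and reactive groups. Each was tested in a whole-organism assay against Leishmania infantum MHOM/MA(BE)/67 amastigotes inside murine peritoneal macrophages, using previously published standard procedures and a reference drug as positive control. Results are IC50 values for antiparasitic potency.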

Compound | % Inhibition (Onchocerca ochengi) | % Inhibition (Brugia malayi) | IC50 (Plasmodium falciparum K1) | IC50 [1] | IC50 [2] | % Inhibition (Schistosoma mansoni) | IC50 (Trypanosoma cruzi) | IC50 (Leishmania infantum)
CCC(C(=O)Nc1cc(-c2cn3nc(OC)ccc3n2)ccc1Cl)c1ccccc1 (stereo not drawn) | 100% | 0% | > 12.6 µg/mL | > 12.6 µg/mL | > 12.6 µg/mL | 0% | 8.38 µg/mL (≈ 19.9 µM) | > 12.6 µg/mL
O=C(c1ccc(Br)o1)C1C(=O)N(c2ccccc2)N=C1c1ccccc1 (stereo not drawn) | 100% | 0% | > 12.3 µg/mL | 4.44 µg/mL (≈ 10.8 µM) | > 12.3 µg/mL | 0% | 5.34 µg/mL (≈ 13.1 µM) | > 12.3 µg/mL
Cc1ccc(-c2cc(CC(=O)Nc3cccc(C)n3)no2)cc1 | 100% | 0% | > 9.22 µg/mL | > 9.22 µg/mL | > 9.22 µg/mL | 0% | > 9.22 µg/mL | > 9.22 µg/mL
CCn1ccc(C(=O)Nc2ccc3nc(SC)sc3c2)n1 | 100% | 0% | 0.955 µg/mL (≈ 3 µM) | > 9.55 µg/mL | > 9.55 µg/mL | 0% | > 9.55 µg/mL | > 9.55 µg/mL
CC(C)CC(=O)N1CCN(c2ccc(-c3ccccn3)nn2)CC1 | 100% | 33.33% | 1.13 µg/mL (≈ 3.46 µM) | 3.09 µg/mL (≈ 9.49 µM) | 3.86 µg/mL (≈ 11.9 µM) | 25% | 0.763 µg/mL (≈ 2.34 µM) | 3.09 µg/mL (≈ 9.49 µM)
C=CCn1c(Sc2nc3ccccc3o2)nc2c1c(=O)[nH]c(=O)n2C | 0% | 20% | 10.7 µg/mL (≈ 30 µM) | 0.337 µg/mL (≈ 0.948 µM) | > 10.7 µg/mL | 0% | 4.04 µg/mL (≈ 11.4 µM) | > 10.7 µg/mL
O=c1ccc(-c2ccc(F)cc2)nn1CCCNS(=O)(=O)c1cc(F)ccc1F | 100% | 0% | > 12.7 µg/mL | 4.24 µg/mL (≈ 10 µM) | 3.28 µg/mL (≈ 7.74 µM) | 0% | > 12.7 µg/mL | > 12.7 µg/mL
CC1CC(C)CN(S(=O)(=O)CCCOc2ccc3c(c2)OCO3)C1 (stereo not drawn) | 0% | 20% | > 10.7 µg/mL | > 10.7 µg/mL | 4.25 µg/mL (≈ 11.9 µM) | 100% | > 10.7 µg/mL | > 10.7 µg/mL
Cc1cc(-c2nnc(NC(=O)c3nc4ccccc4s3)o2)nn1C | 100% | 33.33% | > 10.2 µg/mL | > 10.2 µg/mL | > 10.2 µg/mL | 0% | 3.72 µg/mL (≈ 10.9 µM) | > 10.2 µg/mL
Cc1ccc(S(=O)(=O)N(CC(O)CNCc2ccco2)c2ccc(F)cc2)cc1 (stereo not drawn) | 100% | 0% | 1.27 µg/mL (≈ 3.04 µM) | 5.19 µg/mL (≈ 12.4 µM) | > 16.2 µg/mL | 0% | 5.67 µg/mL (≈ 13.5 µM) | > 16.2 µg/mL
O=C(C1CC1)N1CCN(c2ccc(-c3ccccn3)nn2)CC1 | 100% | 33.33% | 1.05 µg/mL (≈ 3.39 µM) | 2.94 µg/mL (≈ 9.49 µM) | 2.38 µg/mL (≈ 7.7 µM) | 25% | 2.1 µg/mL (≈ 6.77 µM) | > 9.28 µg/mL
CN(C1CC1)S(=O)(=O)c1ccc(C(=O)Nc2nnc(-c3ccc(Br)s3)o2)cc1 | 100% | 0% | > 14.5 µg/mL | 4.75 µg/mL (≈ 9.83 µM) | 3.91 µg/mL (≈ 8.09 µM) | 0% | 4.76 µg/mL (≈ 9.85 µM) | 4.69 µg/mL (≈ 9.71 µM)
Cc1cc(C(=O)Nc2nnc(-c3ccco3)o2)on1 | 100% | 20% | > 7.81 µg/mL | > 7.81 µg/mL | > 7.81 µg/mL | 25% | > 7.81 µg/mL | > 7.81 µg/mL
COc1ccc(C)cc1S(=O)(=O)NCCNc1ccc(Nc2cccc(C)n2)nn1 | 100% | 0% | 3.4 µg/mL (≈ 7.95 µM) | 5.42 µg/mL (≈ 12.7 µM) | > 12.9 µg/mL | 0% | > 12.9 µg/mL | > 12.9 µg/mL
Cc1ccc(-n2ccnc2N2CCN(C(=O)c3ccc4ccccc4c3)CC2)cc1 | 100% | 0% | 4.25 µg/mL (≈ 10.7 µM) | 4.21 µg/mL (≈ 10.6 µM) | 2.65 µg/mL (≈ 6.67 µM) | 8.3% | 2.67 µg/mL (≈ 6.73 µM) | 2.56 µg/mL (≈ 6.45 µM)
O=S(=O)(CCCOc1ccc2c(c1)OCO2)NCCc1c[nH]c2ccccc12 | 100% | 0% | > 12.1 µg/mL | > 12.1 µg/mL | > 12.1 µg/mL | 0% | 3.12 µg/mL (≈ 7.74 µM) | > 12.1 µg/mL

Compound | % Inhibition (Onchocerca ochengi) | % Inhibition (Brugia malayi) | IC50 (Plasmodium falciparum K1) | IC50 [1] | IC50 [2] | % Inhibition (Schistosoma mansoni) | IC50 (Trypanosoma cruzi) | IC50 (Leishmania infantum)
O=C(Cc1ccc(Cl)cc1)NCCS(=O)(=O)N1CCN(Cc2ccccc2)CC1 | 100% | 20% | > 14.2 µg/mL | > 14.2 µg/mL | > 14.2 µg/mL | 0% | > 14.2 µg/mL | > 14.2 µg/mL
O=C(Nc1nnc(CCSc2ccccc2)o1)c1ccc(Cl)cc1 | 100% | 0% | > 10.8 µg/mL | 3.49 µg/mL (≈ 9.71 µM) | 3.41 µg/mL (≈ 9.49 µM) | 0% | 3.77 µg/mL (≈ 10.5 µM) | 3.49 µg/mL (≈ 9.71 µM)
CS(=O)(=O)N1CCN(c2ccc(-c3ccccn3)nn2)CC1 | 0% | 0% | > 9.58 µg/mL | > 9.58 µg/mL | > 9.58 µg/mL | 0% | 0.22 µg/mL (≈ 0.689 µM) | > 9.58 µg/mL
O=S(=O)(CCCOc1ccc(F)cc1)NCc1c(F)cccc1F | 50% | 0% | > 10.8 µg/mL | > 10.8 µg/mL | > 10.8 µg/mL | 0% | 5.73 µg/mL (≈ 16 µM) | 0.349 µg/mL (≈ 0.971 µM)
COc1ccc(S(=O)(=O)N2CCN(c3ccc(-c4ccncc4)nn3)CC2)c(OC)c1 | 0% | 33.33% | 2.48 µg/mL (≈ 5.62 µM) | > 13.2 µg/mL | > 13.2 µg/mL | 0% | 5.69 µg/mL (≈ 12.9 µM) | 0.429 µg/mL (≈ 0.972 µM)
O=S(=O)(c1ccc(Cl)s1)N1CCN(c2ccc(-c3ccccn3)nn2)CC1 | 0% | 0% | > 12.7 µg/mL | > 12.7 µg/mL | > 12.7 µg/mL | 0% | 0.438 µg/mL (≈ 1.04 µM) | > 12.7 µg/mL
CC1CCc2[nH]nc(-c3nc(-c4ccc(Cl)cc4)no3)c2C1 (stereo not drawn) | 100% | 0% | > 9.44 µg/mL | > 9.44 µg/mL | > 9.44 µg/mL | 0% | 5.55 µg/mL (≈ 17.6 µM) | > 9.44 µg/mL
O=C(Nc1ccc(SCC(=O)N2CCc3ccccc32)nn1)c1ccccc1F | 0% | 0% | > 12.3 µg/mL | > 12.3 µg/mL | > 12.3 µg/mL | 0% | > 12.3 µg/mL | 0.397 µg/mL (≈ 0.972 µM)
Cc1ccc(-c2nc(CSc3nc(O)cc(C(F)(F)F)n3)c(C)o2)cc1 | 100% | 20% | 11.4 µg/mL (≈ 30 µM) | > 11.4 µg/mL | > 11.4 µg/mL | 0% | > 11.4 µg/mL | > 11.4 µg/mL
Cc1cc(C(=O)Nc2nc(-c3cccnc3)cs2)on1 | 0% | 20% | > 8.59 µg/mL | > 8.59 µg/mL | > 8.59 µg/mL | 25% | 4.16 µg/mL (≈ 14.5 µM) | 0.278 µg/mL (≈ 0.971 µM)
C/C=C/Cn1c(=O)c2c(nc3n(C(C)c4ccccc4)c(C)cn23)n(C)c1=O (stereo not drawn) | 0% | 20% | 6.29 µg/mL (≈ 16.7 µM) | 0.099 µg/mL (≈ 0.262 µM) | > 11.3 µg/mL | 0% | 3.82 µg/mL (≈ 10.1 µM) | > 11.3 µg/mL
Cc1ccc(C)c2sc(N(CCCn3ccnc3)C(=O)COc3ccccc3)nc12 | 100% | 0% | 2.34 µg/mL (≈ 5.56 µM) | 4.44 µg/mL (≈ 10.6 µM) | 5.31 µg/mL (≈ 12.6 µM) | 0% | 1.14 µg/mL (≈ 2.71 µM) | 9.34 µg/mL (≈ 22.2 µM)
COc1nn(C)cc1-c1nnc(SCC(=O)N2CCC(Cc3ccccc3)CC2)n1C | 100% | 0% | 3.65 µg/mL (≈ 8.28 µM) | 0.428 µg/mL (≈ 0.971 µM) | 5.88 µg/mL (≈ 13.3 µM) | 0% | 3.01 µg/mL (≈ 6.84 µM) | 4.28 µg/mL (≈ 9.71 µM)
CCCC(=O)N1CCN(c2ccc(Nc3ccncc3)nn2)CC1 | 0% | 0% | > 9.79 µg/mL | > 9.79 µg/mL | > 9.79 µg/mL | 0% | > 9.79 µg/mL | 0.317 µg/mL (≈ 0.971 µM)
O=C(Nc1ccccc1)N1CCN(c2ccc(Nc3ccccn3)nn2)CC1 | 100% | 0% | > 11.3 µg/mL | > 11.3 µg/mL | 11.3 µg/mL (≈ 30 µM) | 0% | > 11.3 µg/mL | > 11.3 µg/mL
